# Sampled rows, rich in hits. Any-hit rate of the full collection: about 2.3%.
# PREPL inh – human PREPL enzyme inhibition; Q4J6C6; recombinant PREPL, fluorescence polarization activity-based probe; inhibition, % at 5.96 µM; 0.68% of 320,000 active; AID 2751; in the data active = inhibition above about 43%;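 note: 0% = enzyme with DMSO and 100% = wells lacking enzyme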
# PP5 primary – PP5 (human) phosphatase inhibition | 0.18% of 320,000 active | purified PP5c, OMFP substrate fluorescence | inhibition, % at 6.7 µM | AID 1987 | P53041;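 active = inhibition above the campaign's mean inhibition across all tested compounds plus 3 SD, cut at about 9.5% in these data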;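 note: 0% = DMSO only and 100% = 100 µM cantharidin control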
# UBC13 inh – blocks human UBC13 polyubiquitin chain formation; TR-FRET; inhibition, % at 20 µM; 0.47% of 330,000 active; in the data active = inhibition above about 45%, passing the limit was not always enough
# UCH37 DUB inh – inhibitors of human deubiquitinating enzyme UCH37. 0.33% of 330,000 active. AID 588478. inhibition, % (concentration not given with the values). purified proteasome/UCH37, Ub-AMC cleavage fluorescence. Q9Y5K5;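 active = mean inhibition over replicate wells above about 20%, limit read from the data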;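 note: 0% = compound-free wells with enzyme and 100% = wells lacking proteasome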
# Target sequence (Q9Y5K5 whole entry, looked up): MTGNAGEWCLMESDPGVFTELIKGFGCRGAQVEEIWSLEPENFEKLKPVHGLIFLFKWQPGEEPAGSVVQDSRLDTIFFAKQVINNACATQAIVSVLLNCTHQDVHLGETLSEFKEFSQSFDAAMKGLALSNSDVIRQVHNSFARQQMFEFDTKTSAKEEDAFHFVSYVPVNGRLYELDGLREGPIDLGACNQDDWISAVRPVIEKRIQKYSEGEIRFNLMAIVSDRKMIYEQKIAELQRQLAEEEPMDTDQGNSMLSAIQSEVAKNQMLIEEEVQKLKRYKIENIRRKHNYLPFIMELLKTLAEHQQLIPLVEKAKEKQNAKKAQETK
#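 Assay system: Proteasome-bound UCH37. Buffer or medium: pH 7.4 Tris-HCl (50 mM) with ovalbumin, ATP-MgCl2, DTT. Incubation: 30 min preincubation with enzyme, 25 min cleavage at room temperature. Measured by: fluorescence, ex 355 nm, em 460 nm. Read-out basis: percent inhibition. Control set: wells without proteasome as full block, compound-free enzyme plus substrate as uninhibited.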
# PP1 inh – PP1-alpha (human) inhibition in PP5 counter-screen; P62136; purified PP1alpha, OMFP fluorescence; inhibition, % at 6.7 µM; 0.9% of 320,000 active; AID 2235;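 active = inhibition above the mean inhibition of all tested compounds plus 3 SD, computed separately for each screening campaign, cut at about 15% in these data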
# Target sequence (P62136 whole entry, looked up): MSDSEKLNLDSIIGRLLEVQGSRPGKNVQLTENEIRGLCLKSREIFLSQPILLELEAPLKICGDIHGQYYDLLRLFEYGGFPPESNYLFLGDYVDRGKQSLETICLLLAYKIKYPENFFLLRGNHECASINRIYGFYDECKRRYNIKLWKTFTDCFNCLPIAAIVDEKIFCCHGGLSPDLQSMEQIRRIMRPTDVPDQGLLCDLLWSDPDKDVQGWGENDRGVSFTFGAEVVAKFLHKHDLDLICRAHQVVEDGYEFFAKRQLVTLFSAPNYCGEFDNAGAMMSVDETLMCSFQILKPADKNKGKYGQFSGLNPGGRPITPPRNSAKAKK
# Fh CTSL1 inh – blocks F. hepatica cathepsin L1 in PFM18AAP counter-screen. recombinant F. hepatica cathepsin L1, Z-Leu-Arg-MCA fluorescence. inhibition, % at 5.96 µM. 0.49% of 300,000 active;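 active = inhibition above the mean of all tested compounds plus 3 SD, set per screening campaign, cut at about 17% in these data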;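 note: 0% = plate median of test compound wells and 100% = 1 µM Z-Phe-Ala-diazomethylketone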
# Numbers without * were called inactive; / = not tested or not shown.
SMILES,PREPL inh,PP5 primary,UBC13 inh,UCH37 DUB inh,PP1 inh,Fh CTSL1 inh
CS(=O)(=O)N1CCC(C(=O)Nc2ccccc2Br)CC1,-3.1,0.9,11.7,2.6,-2.9,-1.9
COCCn1c(-c2cccs2)csc1=Nc1cccnc1,16.3,-1.4,3.6,2.1,1.5,19.4*
Cc1cc(C(=O)CCl)c(C)n1CCc1ccccc1,18.1,-1.1,6.7,5.7,-4.4,16.8*
O=C(O)[C@H](Cc1ccccc1)NC(=O)N1CCN(c2ccccc2)CC1,2.7,0.9,5.3,3.2,-1.6,17.2*
COC1CCCN(Cc2cn(C)nc2-c2ccc(Oc3ccccc3)cc2)C1 (stereo not given),13.1,1.5,-5.2,3.8,-2.7,-0.1
COc1ccc(Cc2nn3c(-c4cc(OC)c(OC)c(OC)c4)nnc3s2)cc1,26.1,-0.7,10.7,5.4,2.7,2.4
CC(C)Oc1ccc(Br)cc1/C=N\NC(N)=S,-6.8,-1.6,-0.9,/,2.8,46.6*
CN(N=Cc1cccs1)c1cc(=O)n(C)c(=O)[nH]1,/,/,/,20.8*,/,/
OCCC1CN(Cc2cccn2-c2ccccn2)CCN1C1CCCCC1 (stereo not given),14.1,-0.2,-0.5,2.2,-0.8,74.3*
CCOc1ccc2nc(N(CCCN(C)C)C(=O)c3ccc(S(=O)(=O)N4CCCC4)cc3)sc2c1,-5.2,2.7,27.1,2.3,-0.1,-2.2
O=C1C(Cl)=C(N2CCOCC2)C(=O)N1c1ccccc1F,20.9,1.7,-3.3,4.8,-5.0,29.9*
CCc1ccc(Nc2nc(N)nc(CSc3nnnn3-c3ccccc3)n2)cc1,-5.3,1.0,7.7,2.1,15.8*,3.8
O=C(O)c1ccc(C=NNc2ccc(Cl)nn2)cc1,/,/,/,10.9,/,/
O=C(CSc1nccc(=O)[nH]1)NCc1ccc2c(c1)OCO2,10.2,1.5,-4.3,1.8,15.5*,1.3
O=C(NC(=S)Nc1ccccc1N1CCCCC1)c1ccco1,18.2,-2.2,8.8,5.8,-0.6,2.7
O=C(NN=Cc1cn(-c2cccs2)nc1-c1ccccc1)c1ccccc1Cl,/,/,/,5.3,/,/
COc1cc2c(C#N)c(N3CCOCC3)nc(N)c2c(N)n1,13.3,2.0,8.7,-113.0,-1.0,1.0
CNC(=S)N1N=C(c2ccc(C)cc2)CC1c1ccc(OC)cc1 (stereo not given),17.0,1.8,1.8,0.2,-2.8,2.2
COc1ccc(/C=C/C(=O)NC(=S)NNC(=O)c2cccnc2)cc1,12.3,0.8,5.6,7.0,15.9*,8.7
N#CC1=C(N)OC2=C(C(=O)CC(c3ccco3)C2)C1c1ccc(OCc2c(F)cccc2Cl)cc1 (stereo not given),9.4,1.9,-6.4,32.1*,14.0,0.4
S=C(NC1CCCC1)N1CCOCC1,-7.3,-0.1,3.1,-0.9,-1.4,-4.1
CC(=NNC(=O)c1ccco1)c1cccnc1,/,/,/,1.4,/,/
CCC(=O)NC(c1ccc(OC)cc1)c1cc(Cl)c2cccnc2c1O (stereo not given),-2.3,0.4,-38.2,3.8,16.3*,-3.3
C(=NN1CCN(C2c3ccccc3-c3ccccc32)CC1)c1ccccn1,/,/,/,4.5,/,/
CCN(Cc1ccccc1)S(=O)(=O)c1ccc(C(=O)N(CCCN(C)C)c2nc3ccc(F)cc3s2)cc1,2.5,0.4,30.0,4.8,6.5,1.2
SMILES,PREPL inh,PP5 primary,UBC13 inh,UCH37 DUB inh,PP1 inh,Fh CTSL1 inh
O=C(NC(=S)Nc1ccccc1N1CCCC1)c1ccccc1Br,0.9,3.0,-4.2,/,-13.9,22.5*
CN(C)c1ccc(/C=N/NC(N)=S)cc1[N+](=O)[O-],10.7,-0.3,-118.8,/,-3.1,18.7*
CCCCN(CCCC)c1ccc(C(=O)c2ccccc2C(=O)O)c(O)c1,7.4,2.7,-12.8,13.5,16.9*,3.7
O=C(CSc1nnc(SCc2ccccc2)s1)NN=C/C=C/c1ccccc1[N+](=O)[O-],/,/,/,3.4,/,/
C/C(=N\NC(N)=S)C1(C)CCCCC1,10.4,-8.5,-7.2,/,-2.9,29.7*
C/C(=N\Nc1ccc(C)c(Cl)c1)c1ccncc1,20.8,-5.4,-4.7,/,-2.0,18.9*
O=C(NN=Cc1ccco1)c1ccc(NC(=O)c2ccc(Cl)cc2)cc1,/,/,/,-5.4,/,/
COc1ccc2nc(N3C(=O)C(O)=C(C(=O)c4ccco4)C3c3ccc(C)o3)sc2c1 (stereo not given),/,/,-2.1,8.4,/,/
COc1cccc(C2C(C(=O)c3cc4ccccc4o3)=C(O)C(=O)N2c2cc(C)on2)c1 (stereo not given),11.1,-0.1,-11.3,-5.9,24.9*,2.1
CCNC(=S)NN=Cc1cccs1,/,/,/,9.2,/,/
COC(=O)c1ccc(C2/C(=C(/O)c3ccc(OC)cc3)C(=O)C(=O)N2c2cc(C)on2)cc1 (stereo not given),-2.9,2.9,-11.7,10.5,2.0,-2.4
O=C(NCCc1ccc(O)cc1)c1ccc(Cl)cc1,1.9,3.2,5.7,31.4*,0.3,-2.6
Cc1cc(=O)[nH]c(N=NC(=NNc2ccccc2C)c2ccccc2)n1,/,/,/,3.5,/,/
COC/C=C/C1=CC2=CC(=O)C(C)(OC(=O)c3cnc4ccccc4n3)C(=O)C2=CN1CCc1ccccn1 (stereo not given),9.1,1.0,-62.2,/,2.2,4.5
CCc1ccc2nc(N(CCCN(C)C)C(=O)c3ccc(S(=O)(=O)N(C)C4CCCCC4)cc3)sc2c1,12.3,-2.2,47.6*,0.7,5.4,5.1
Cc1nn(Cc2ccc(Cl)cc2Cl)c(C)c1NC(=O)CCl,14.7,-1.4,-3.0,5.9,0.8,12.8
Cc1ccc(C=NNc2ccc(F)cc2)s1,/,/,/,-0.1,/,/
Nc1nonc1-n1nnc(C(=O)NN=Cc2ccccc2Br)c1CN1CCCC1,/,/,/,0.8,/,/
CC(C)(C)c1ccc(S(=O)(=O)ON=C2CCCCC2c2ccc([N+](=O)[O-])cc2[N+](=O)[O-])cc1 (stereo not given),/,/,/,2.8,/,/
CC1CCCC(C)N1C(=O)COC(=O)c1ccc(S(=O)(=O)N(C)c2ccccc2)cc1 (stereo not given),20.7,/,-4.6,-0.4,/,/
Cc1[nH][nH]c(=O)c1C(c1ccc(-c2ccc(C(=O)O)cc2)o1)c1c(C)[nH][nH]c1=O,/,/,/,23.0*,/,/
Cc1ccsc1/C=C/C1=Cc2c(sc(NC(=O)CSc3n[nH]c(N)n3)c2C#N)C(C)(C)C1,-39.8,2.9,11.0,-31.7,16.9*,-2.5
CCN1CCN(C(=O)c2cn(CCOC)c(=O)c3c2c2ccccc2n3C)CC1,-3.9,1.0,6.6,-88.0,1.6,0.9
Cc1occc1C(=O)NN=C/C=C/c1ccccc1[N+](=O)[O-],/,/,/,4.3,/,/
Cc1cc(C(=O)O)ccc1-n1c(C)ccc1C,5.0,4.1,18.1,/,27.4*,1.0
Cc1ccc(NC(=O)CC2SC(=Nc3nccs3)N(C)C2=O)c(C)c1 (stereo not given),/,/,/,2.3,/,/
O=C(NN=CC1CCCCC1)c1cc(Cl)ccc1O,/,/,/,-126.2,/,/
O=C(/C=C/c1cc[n+](CC(=O)c2ccc3cccc4c3c2CC4)cc1)c1ccc2cccc3c2c1CC3,-33.0,11.6*,51.2*,-0.1,46.2*,10.3
Cn1c(=O)c(=O)n(C)c2cc(S(=O)(=O)CCC(=O)Nc3ccc(C(F)(F)F)cc3)ccc21,7.9,-0.7,-6.4,2.5,-1.7,17.4*

# Screening results (PubChem)
